Read-outs that look alike come from different tables or passages of the source.
Key:
[1] = format: in vivo, mice; details: female, NSG, mouse, iv, 25 uCi, total radioactivity
[2] = system: MDAMB231 and SUM149 tumors; format: in vivo, mice; details: 60 min; 50 μg WL12 s.c. 60 min before tracer, n = 2
[3] = Ex vivo biodistribution of [68Ga]WL12 in hPD-L1 and CHO tumor model; parameters: species or system mice; details: female, NSG, mouse, iv, 25 uCi, total radioactivity
Outline: (§1)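 Female NSG mice, 6–8 weeks old, carried s.c. CHO cells stably expressing human PD-L1 and parental CHO cells (10 × 10^6, opposite upper flanks), used at 200−500 mm3. Radiotracer was given i.v. at 25 μCi, with tissues taken at 15, 60 and 120 min (n = 3). Blocking (n = 2) used 50 μg unlabeled peptide s.c. 60 min pre-tracer. %ID/g was decay-corrected against triplicate 68Ga standards; tumor-to-blood and tumor-to-muscle ratios were derived.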

hPD-L1 and CHO tumors = experiment: as above; parameters: species or system mice; details: 120 min
Outline: as §1

## CCCC[C@H]1C(=O)N(C)[C@@H](CCCC)C(=O)N[C@@H](CCCNC(=O)CCC(C(=O)O)N2CCN(CC(=O)O)CCN(CC(=O)O)CCN(CC(=O)O)CC2)C(=O)N[C@H](C(=O)NCC(N)=O)CSCC(=O)N[C@@H](Cc2ccc(O)cc2)C(=O)N(C)[C@@H](C)C(=O)N[C@@H](CC(N)=O)C(=O)N2CCC[C@H]2C(=O)N[C@@H](Cc2c[nH]cn2)C(=O)N[C@@H](CC(C)C)C(=O)N2C[C@H](O)C[C@H]2C(=O)N[C@@H](Cc2c[nH]c3ccccc23)C(=O)N[C@@H](CO)C(=O)N[C@@H](Cc2cn(C)c3ccccc23)C(=O)N1C (stereo partly shown) [[^68Ga]WL12, metal not drawn]
[1]; MDAMB231 tumor
  tissue uptake at 1 h: 4.97 ± 0.8 %ID/g
[1]; SUM149 tumor
  tissue uptake at 1 h: 1.9 ± 0.1 %ID/g
[1]; kidney
  tissue uptake at 1 h: 65.6 ± 3.6 %ID/g
[1]; liver
  tissue uptake at 1 h: 11.4 ± 0.7 %ID/g
[2]
  reduction in MDAMB231 tumor uptake with blocking dose of WL12: > 50%
[3]; CHO tumor
  tissue uptake at 1 h: 1.33 ± 0.21 %ID/g
[3]; blood
  tissue uptake at 1 h: 3.3 ± 0.4 %ID/g
  tissue uptake at 2 h: 0.6 ± 0.01 %ID/g
[3]; hPD-L1 tumor / blood
  tissue to tissue ratio at 2 h: 16 ± 3.4
[3]; hPD-L1 tumor / muscle
  tissue to tissue ratio at 1 h: 59.8 ± 16.5
  tissue to tissue ratio at 2 h: 100 ± 61.2
[3]; hPD-L1 tumor
  tissue uptake at 0.25 h: 19.4 ± 3.3 %ID/g
  tissue uptake at 1 h: 11.6 ± 3.18 %ID/g
  tissue uptake at 2 h: 9.89 ± 1.72 %ID/g
[3]; kidney
  tissue uptake at 1 h: 64.7 ± 12.1 %ID/g
  tissue uptake at 2 h: 27.7 ± 4.09 %ID/g
[3]; liver
  tissue uptake at 1 h: 15.1 ± 7.6 %ID/g
  tissue uptake at 2 h: 2.7 ± 0.2 %ID/g
hPD-L1 and CHO tumors
  hPD-L1/CHO tumor ratio: 19.7 ± 2.7

Source: article PMC6127800 (Molecular Pharmaceutics, 2018)
